Assay results: ChEMBL document CHEMBL5058577, “EUbOPEN Chemogenomics Library 2 (Multiplex)” (2022)

System: Fibroblast
Assay: Multiplex assay against human fibroblast
Type: toxicity, cell-based
Outline: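 Imaging took place on a CQ1 microscope at 37°C and 5% CO2 once compound had been added to live cells stained at seeding with Hoechst33342, BioTracker Green Microtubule Cytoskeleton Dye, MitoTracker Red and Annexin V Alexa Fluor 680. CellPathfinder machine-learning gating classed cells as Hoechst high-intensity objects or normal cells, classed normal cells as having healthy, pyknosed or fragmented nuclei, and classed pyknosed cells as mitotic or apoptotic. Tubulin, mitochondrial-mass and membrane-permeability phenotypes are per cents of the healthy-nucleus cells.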

[1] = 12 h, 1 µM, compound concentration 1 uM, replicate 1
[2] = 12 h, 1 µM, compound concentration 1 uM, replicate 2
[3] = 12 h, 10 µM, compound concentration 10 uM, replicate 1
[4] = 12 h, 10 µM, compound concentration 10 uM, replicate 2
[5] = 24 h, 1 µM, compound concentration 1 uM, replicate 1
[6] = 24 h, 1 µM, compound concentration 1 uM, replicate 2
[7] = 24 h, 10 µM, compound concentration 10 uM, replicate 1
[8] = 24 h, 10 µM, compound concentration 10 uM, replicate 2
[9] = 48 h, 1 µM, compound concentration 1 uM, replicate 1
[10] = 48 h, 1 µM, compound concentration 1 uM, replicate 2
[11] = 48 h, 10 µM, compound concentration 10 uM, replicate 1
[12] = 48 h, 10 µM, compound concentration 10 uM, replicate 2

## C[C@H](NC(=O)CNC(=O)c1cccc(Cl)c1)c1ccccc1
[1]
  Population Apoptotic (%): 50%
  Population Fragmented Nuclei (%): 18%
  Population Healthy Nuclei (%): 71%
  Population Hoechst High Intensity Objects (%): 0%
  Population Membrane Permeable-Phenotype (%): 0%
  Population Mitochondria Different-Phenotype (%): 4%
  Population Mitotic Cells (%): 50%
  Population Normal (%): 100%
  Population Pyknosed Nuclei (%): 10%
  Population Tubulin-Different-Phenotype (%): 17%
  Total Cell Count: 94
[2]
  Population Apoptotic (%): 44%
  Population Fragmented Nuclei (%): 28%
  Population Healthy Nuclei (%): 53%
  Population Hoechst High Intensity Objects (%): 3%
  Population Membrane Permeable-Phenotype (%): 6%
  Population Mitochondria Different-Phenotype (%): 2%
  Population Mitotic Cells (%): 56%
  Population Normal (%): 96%
  Population Pyknosed Nuclei (%): 18%
  Population Tubulin-Different-Phenotype (%): 41%
  Total Cell Count: 140
[3]
  Population Apoptotic (%): 48%
  Population Fragmented Nuclei (%): 15%
  Population Healthy Nuclei (%): 58%
  Population Hoechst High Intensity Objects (%): 2%
  Population Membrane Permeable-Phenotype (%): 0%
  Population Mitochondria Different-Phenotype (%): 8%
  Population Mitotic Cells (%): 51%
  Population Normal (%): 97%
  Population Pyknosed Nuclei (%): 26%
  Population Tubulin-Different-Phenotype (%): 35%
  Total Cell Count: 106
[4]
  Population Apoptotic (%): 43%
  Population Fragmented Nuclei (%): 31%
  Population Healthy Nuclei (%): 43%
  Population Hoechst High Intensity Objects (%): 1%
  Population Membrane Permeable-Phenotype (%): 13%
  Population Mitochondria Different-Phenotype (%): 3%
  Population Mitotic Cells (%): 56%
  Population Normal (%): 98%
  Population Pyknosed Nuclei (%): 24%
  Population Tubulin-Different-Phenotype (%): 54%
  Total Cell Count: 124
[5]
  Population Apoptotic (%): 43%
  Population Fragmented Nuclei (%): 17%
  Population Healthy Nuclei (%): 65%
  Population Hoechst High Intensity Objects (%): 1%
  Population Membrane Permeable-Phenotype (%): 1%
  Population Mitochondria Different-Phenotype (%): 3%
  Population Mitotic Cells (%): 56%
  Population Normal (%): 98%
  Population Pyknosed Nuclei (%): 17%
  Population Tubulin-Different-Phenotype (%): 25%
  Total Cell Count: 93
[6]
  Population Apoptotic (%): 33%
  Population Fragmented Nuclei (%): 30%
  Population Healthy Nuclei (%): 50%
  Population Hoechst High Intensity Objects (%): 3%
  Population Membrane Permeable-Phenotype (%): 8%
  Population Mitochondria Different-Phenotype (%): 4%
  Population Mitotic Cells (%): 66%
  Population Normal (%): 96%
  Population Pyknosed Nuclei (%): 19%
  Population Tubulin-Different-Phenotype (%): 42%
  Total Cell Count: 145
[7]
  Population Apoptotic (%): 52%
  Population Fragmented Nuclei (%): 14%
  Population Healthy Nuclei (%): 61%
  Population Hoechst High Intensity Objects (%): 2%
  Population Membrane Permeable-Phenotype (%): 1%
  Population Mitochondria Different-Phenotype (%): 3%
  Population Mitotic Cells (%): 48%
  Population Normal (%): 97%
  Population Pyknosed Nuclei (%): 24%
  Population Tubulin-Different-Phenotype (%): 45%
  Total Cell Count: 107
[8]
  Population Apoptotic (%): 56%
  Population Fragmented Nuclei (%): 33%
  Population Healthy Nuclei (%): 45%
  Population Hoechst High Intensity Objects (%): 5%
  Population Membrane Permeable-Phenotype (%): 5%
  Population Mitochondria Different-Phenotype (%): 7%
  Population Mitotic Cells (%): 43%
  Population Normal (%): 94%
  Population Pyknosed Nuclei (%): 20%
  Population Tubulin-Different-Phenotype (%): 64%
  Total Cell Count: 118
[9]
  Population Apoptotic (%): 33%
  Population Fragmented Nuclei (%): 20%
  Population Healthy Nuclei (%): 67%
  Population Hoechst High Intensity Objects (%): 1%
  Population Membrane Permeable-Phenotype (%): 0%
  Population Mitochondria Different-Phenotype (%): 0%
  Population Mitotic Cells (%): 66%
  Population Normal (%): 98%
  Population Pyknosed Nuclei (%): 12%
  Population Tubulin-Different-Phenotype (%): 26%
  Total Cell Count: 95
[10]
  Population Apoptotic (%): 40%
  Population Fragmented Nuclei (%): 29%
  Population Healthy Nuclei (%): 52%
  Population Hoechst High Intensity Objects (%): 3%
  Population Membrane Permeable-Phenotype (%): 4%
  Population Mitochondria Different-Phenotype (%): 2%
  Population Mitotic Cells (%): 60%
  Population Normal (%): 96%
  Population Pyknosed Nuclei (%): 17%
  Population Tubulin-Different-Phenotype (%): 44%
  Total Cell Count: 147
[11]
  Population Apoptotic (%): 68%
  Population Fragmented Nuclei (%): 15%
  Population Healthy Nuclei (%): 56%
  Population Hoechst High Intensity Objects (%): 7%
  Population Membrane Permeable-Phenotype (%): 1%
  Population Mitochondria Different-Phenotype (%): 15%
  Population Mitotic Cells (%): 31%
  Population Normal (%): 92%
  Population Pyknosed Nuclei (%): 27%
  Population Tubulin-Different-Phenotype (%): 50%
  Total Cell Count: 112
[12]
  Population Apoptotic (%): 69%
  Population Fragmented Nuclei (%): 38%
  Population Healthy Nuclei (%): 50%
  Population Hoechst High Intensity Objects (%): 4%
  Population Membrane Permeable-Phenotype (%): 6%
  Population Mitochondria Different-Phenotype (%): 5%
  Population Mitotic Cells (%): 30%
  Population Normal (%): 95%
  Population Pyknosed Nuclei (%): 11%
  Population Tubulin-Different-Phenotype (%): 67%
  Total Cell Count: 121
